Results as given in publication PMC3423956 (European journal of medicinal chemistry, 2009).

Assays:
[1] = test system: HSV-1 (strain F); assay: HSV-1 plaque reduction assay in Vero cells; assay type: cell-based; details: Human alphaherpesvirus 1, Vero
[2] = test system: herpes simplex virus (HSV); details: cited from earlier work
[3] = Stability in solution; assay type: physicochemical; details: for conversion to ACV: water
Procedure, shortened: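 Test compound was diluted from a freshly made stock into water and into methanol. Half was kept at room temperature and half in the autosampler at 4°C. Samples were injected every 15 min for 2 hr, then hourly, daily and weekly. Analysis was LC-MS/MS on a C18 column (ammonium formate pH 3 or water / methanol gradient, 30°C, ESI+, SRM). Guanine-analog formation was quantified against parent-nucleoside and acyclovir calibrations (10–1000 nM).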

[4] = test system: HCV subgenomic RNA replicon; assay: Anti-HCV activity in Huh-7 cells with HCV subgenomic RNA replicon system; assay type: cell-based; details: Hepatitis C virus, Huh-7, read-out: Anti-HCV activity Huh-7 cells EC50, Huh-7 cells, HCV replicon

## Nc1nc2c(ncn2COCCO)c(=O)[nH]1 [ACV, acyclovir]
[1]; read-out: Activity against HSV-1 EC50
  EC50: 75 nM
[1]; read-out: Activity against HSV-1 EC90
  EC90: 700 nM

## COc1ccc(-c2cn3c(O)c4ncn(COCCO)c4nc3n2)cc1 [Compound 3, 6-(4-MeOPh)-TACV]
[2]
  activity against herpes simplex virus (HSV) compared with parent: as active as their parent congeners
[3]; after 3 weeks
  conversion to ACV: 35%
[3]; after 4 days
  conversion to ACV: 4%

## COc1ccc(-c2cn3c(=O)c4ncn([C@H]5C[C@H](N=[N+]=[N-])[C@@H](CO)O5)c4nc3[nH]2)cc1 [Compound 32, 3-(3-Azido-2,3-dideoxy-β-D-erythro-pentofuranosyl)-3,9-dihydro-6-(4-methoxyphenyl)-9-oxo-5H-imidazo-[1,2-a]purine]
[3]; after 3 weeks
  reversion to parent nucleoside (7 or 8): 60%

## COc1ccc(-c2cn3c(=O)c4ncn([C@@H]5O[C@H](CO)[C@@H](O)[C@@]5(C)O)c4nc3[nH]2)cc1 [Compound 36, 3-(β-D-2-C-Methyl-ribofuranosyl)-3,9-dihydro-6-(4-methoxy-phenyl)-9-oxo-5H-imidazo-[1,2-a]purine]
[4]
  EC50: < 10000 nM
[3]; after 3 weeks
  reversion to parent nucleoside (7 or 8): 30%

## C[C@@]1(O)[C@H](O)[C@@H](CO)O[C@H]1n1cnc2c(=O)n3cc(-c4cccs4)[nH]c3nc21 [Compound 39, 3-(β-D-2-C-Methyl-ribofuranosyl)-3,9-dihydro-6-(2-thienyl)-9-oxo-5H-imidazo-[1,2-a]purine]
[4]
  EC50: < 10000 nM
[3]; after 3 weeks
  reversion to parent nucleoside (7 or 8): 60%
